What was measured:
[1] = target: T1, Bromodomain-containing protein 4 (Homo sapiens, UniProt O60885); assay: Inhibition of recombinant His6-tagged human BRD4 bromodomain 1 expressed in Escherichia coli BL21(DE3)-R3-pRARE2 cells preincubated for 30 mins followed by H4KAc4 peptide substrate addition measured after 30 mins by AlphaScreen assay
[2] = Apparent half life in human liver microsomes at 3 uM; assay type: ADME, microsome; conditions: read-out: t1/2(app)
[3] = Intrinsic clearance in human liver microsomes at 3 uM; assay type: ADME, microsome; conditions: read-out: CLH
A498 = assay: Growth inhibition of human A498 cells after 48 hrs by SRB assay; assay type: functional; conditions: A498, 48 h
How it was run: (§1)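 In-house assay. Cells were seeded into 96-well plates at a density for exponential growth and treated with a concentration range for 48 h. They were then fixed in 10% (w/v) TCA and stained with sulforhodamine B. The 50% growth-inhibitory concentration relative to control cells was calculated as the mean of three repeats ± standard deviation.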

HT-29 = assay: Growth inhibition of human HT-29 cells after 48 hrs by SRB assay; assay type: functional; conditions: HT-29, 48 h; how it was run: as §1
MCF7 = assay: Growth inhibition of human MCF7 cells after 48 hrs by SRB assay; assay type: functional; conditions: MCF7, 48 h; how it was run: as §1
[4] = target: T1, Bromodomain-containing protein 4; assay: Binding affinity to His6-tagged human BRD4 bromodomain 1 expressed in Escherichia coli BL21(DE3)-R3-pRARE2 cells by isothermal titration calorimetric method
[5] = target: ATPase family AAA domain-containing protein 2B (Homo sapiens) (UniProt Q9ULI0); assay: Inhibition of human partial length ATAD2B (Q955 to R1082 residues) expressed in bacterial expression system assessed as residual activity at 1 uM by BROMOscan assay relative to control
[6] = target: Bromodomain-containing protein 2 (Homo sapiens) (UniProt P25440); assay: Inhibition of human partial length BRD2 bromodomain 1 (K71 to N194 residues) expressed in bacterial expression system assessed as residual activity at 1 uM by BROMOscan assay relative to control
Bromodomain-containing protein 2 (Homo sapiens), sequence (P25440 whole entry, looked up, the tested form may be a part): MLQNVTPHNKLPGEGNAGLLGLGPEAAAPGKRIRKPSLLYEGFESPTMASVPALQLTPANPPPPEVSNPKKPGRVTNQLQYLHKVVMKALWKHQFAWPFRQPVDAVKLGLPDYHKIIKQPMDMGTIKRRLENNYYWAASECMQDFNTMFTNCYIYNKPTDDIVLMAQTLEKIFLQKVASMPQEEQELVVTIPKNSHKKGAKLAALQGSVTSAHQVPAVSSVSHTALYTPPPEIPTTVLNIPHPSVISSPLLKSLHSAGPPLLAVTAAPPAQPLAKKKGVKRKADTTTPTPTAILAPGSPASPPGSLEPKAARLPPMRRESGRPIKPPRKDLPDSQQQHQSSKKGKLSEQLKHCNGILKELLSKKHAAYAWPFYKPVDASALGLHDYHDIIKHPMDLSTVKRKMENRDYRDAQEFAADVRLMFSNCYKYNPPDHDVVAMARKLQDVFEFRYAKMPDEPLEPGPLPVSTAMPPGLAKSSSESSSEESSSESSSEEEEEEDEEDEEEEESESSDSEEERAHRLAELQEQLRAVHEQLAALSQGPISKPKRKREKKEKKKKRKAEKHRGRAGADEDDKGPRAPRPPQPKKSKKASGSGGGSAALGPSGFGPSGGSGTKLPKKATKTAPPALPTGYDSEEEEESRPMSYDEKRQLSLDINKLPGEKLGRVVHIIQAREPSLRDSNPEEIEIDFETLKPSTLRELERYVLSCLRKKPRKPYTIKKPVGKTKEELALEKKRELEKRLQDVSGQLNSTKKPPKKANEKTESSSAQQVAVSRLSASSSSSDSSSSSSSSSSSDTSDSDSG

[7] = target: Bromodomain-containing protein 3 (Homo sapiens) (UniProt Q15059); assay: Inhibition of human partial length BRD3 bromodomain 1 (P24 to E144 residues) expressed in bacterial expression system assessed as residual activity at 1 uM by BROMOscan assay relative to control
Bromodomain-containing protein 3 (Homo sapiens), sequence (Q15059 2-726 limits assumed): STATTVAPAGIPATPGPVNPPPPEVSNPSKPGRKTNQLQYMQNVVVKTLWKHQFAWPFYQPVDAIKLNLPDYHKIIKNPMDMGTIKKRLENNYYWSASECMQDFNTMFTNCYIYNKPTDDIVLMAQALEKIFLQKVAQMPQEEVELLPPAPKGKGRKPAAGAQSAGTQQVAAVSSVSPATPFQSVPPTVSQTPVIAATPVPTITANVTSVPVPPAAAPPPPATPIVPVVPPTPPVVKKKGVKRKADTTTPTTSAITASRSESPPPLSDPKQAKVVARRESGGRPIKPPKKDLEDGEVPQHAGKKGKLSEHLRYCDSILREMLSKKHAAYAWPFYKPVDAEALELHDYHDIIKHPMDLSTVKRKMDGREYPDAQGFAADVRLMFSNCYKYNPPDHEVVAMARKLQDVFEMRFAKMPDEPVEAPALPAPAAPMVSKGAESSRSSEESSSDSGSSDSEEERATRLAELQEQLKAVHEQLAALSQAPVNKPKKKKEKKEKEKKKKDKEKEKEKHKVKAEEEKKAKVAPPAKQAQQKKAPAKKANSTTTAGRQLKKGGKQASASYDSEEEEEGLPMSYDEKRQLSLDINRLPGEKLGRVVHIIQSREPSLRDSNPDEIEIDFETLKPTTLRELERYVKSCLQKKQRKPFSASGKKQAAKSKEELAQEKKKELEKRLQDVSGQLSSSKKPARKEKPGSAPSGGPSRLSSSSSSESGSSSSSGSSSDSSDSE

[8] = target: T1, Bromodomain-containing protein 4; assay: Inhibition of human partial length BRD4 bromodomain 1 (N44 to E168 residues) expressed in bacterial expression system assessed as residual activity at 1 uM by BROMOscan assay relative to control
[9] = target: T1, Bromodomain-containing protein 4; assay: Inhibition of human partial length BRD4 bromodomain 2 (K333 to E460 residues) expressed in bacterial expression system assessed as residual activity at 1 uM by BROMOscan assay relative to control
[10] = target: Bromodomain-containing protein 9 (Homo sapiens) (UniProt Q9H8M2); assay: Inhibition of human partial length BRD9 (R130 to V259 residues) expressed in bacterial expression system assessed as residual activity at 1 uM by BROMOscan assay relative to control
[11] = target: Bromodomain testis-specific protein (Homo sapiens) (UniProt Q58F21); assay: Inhibition of human partial length BRDT bromodomain 1 (N21 to E137 residues) expressed in bacterial expression system assessed as residual activity at 1 uM by BROMOscan assay relative to control
Peregrin (Homo sapiens) = Peregrin (Homo sapiens) (UniProt P55201); assay: Inhibition of human partial length BRPF1 (E627 to G740 residues) expressed in bacterial expression system assessed as residual activity at 1 uM by BROMOscan assay relative to control
[12] = target: CREB-binding protein (Homo sapiens) (UniProt Q92793); assay: Inhibition of human partial length CREBBP (R1081 to G1197 residues) expressed in bacterial expression system assessed as residual activity at 1 uM by BROMOscan assay relative to control
CREB-binding protein (Homo sapiens), sequence (Q92793 2-2442 limits assumed): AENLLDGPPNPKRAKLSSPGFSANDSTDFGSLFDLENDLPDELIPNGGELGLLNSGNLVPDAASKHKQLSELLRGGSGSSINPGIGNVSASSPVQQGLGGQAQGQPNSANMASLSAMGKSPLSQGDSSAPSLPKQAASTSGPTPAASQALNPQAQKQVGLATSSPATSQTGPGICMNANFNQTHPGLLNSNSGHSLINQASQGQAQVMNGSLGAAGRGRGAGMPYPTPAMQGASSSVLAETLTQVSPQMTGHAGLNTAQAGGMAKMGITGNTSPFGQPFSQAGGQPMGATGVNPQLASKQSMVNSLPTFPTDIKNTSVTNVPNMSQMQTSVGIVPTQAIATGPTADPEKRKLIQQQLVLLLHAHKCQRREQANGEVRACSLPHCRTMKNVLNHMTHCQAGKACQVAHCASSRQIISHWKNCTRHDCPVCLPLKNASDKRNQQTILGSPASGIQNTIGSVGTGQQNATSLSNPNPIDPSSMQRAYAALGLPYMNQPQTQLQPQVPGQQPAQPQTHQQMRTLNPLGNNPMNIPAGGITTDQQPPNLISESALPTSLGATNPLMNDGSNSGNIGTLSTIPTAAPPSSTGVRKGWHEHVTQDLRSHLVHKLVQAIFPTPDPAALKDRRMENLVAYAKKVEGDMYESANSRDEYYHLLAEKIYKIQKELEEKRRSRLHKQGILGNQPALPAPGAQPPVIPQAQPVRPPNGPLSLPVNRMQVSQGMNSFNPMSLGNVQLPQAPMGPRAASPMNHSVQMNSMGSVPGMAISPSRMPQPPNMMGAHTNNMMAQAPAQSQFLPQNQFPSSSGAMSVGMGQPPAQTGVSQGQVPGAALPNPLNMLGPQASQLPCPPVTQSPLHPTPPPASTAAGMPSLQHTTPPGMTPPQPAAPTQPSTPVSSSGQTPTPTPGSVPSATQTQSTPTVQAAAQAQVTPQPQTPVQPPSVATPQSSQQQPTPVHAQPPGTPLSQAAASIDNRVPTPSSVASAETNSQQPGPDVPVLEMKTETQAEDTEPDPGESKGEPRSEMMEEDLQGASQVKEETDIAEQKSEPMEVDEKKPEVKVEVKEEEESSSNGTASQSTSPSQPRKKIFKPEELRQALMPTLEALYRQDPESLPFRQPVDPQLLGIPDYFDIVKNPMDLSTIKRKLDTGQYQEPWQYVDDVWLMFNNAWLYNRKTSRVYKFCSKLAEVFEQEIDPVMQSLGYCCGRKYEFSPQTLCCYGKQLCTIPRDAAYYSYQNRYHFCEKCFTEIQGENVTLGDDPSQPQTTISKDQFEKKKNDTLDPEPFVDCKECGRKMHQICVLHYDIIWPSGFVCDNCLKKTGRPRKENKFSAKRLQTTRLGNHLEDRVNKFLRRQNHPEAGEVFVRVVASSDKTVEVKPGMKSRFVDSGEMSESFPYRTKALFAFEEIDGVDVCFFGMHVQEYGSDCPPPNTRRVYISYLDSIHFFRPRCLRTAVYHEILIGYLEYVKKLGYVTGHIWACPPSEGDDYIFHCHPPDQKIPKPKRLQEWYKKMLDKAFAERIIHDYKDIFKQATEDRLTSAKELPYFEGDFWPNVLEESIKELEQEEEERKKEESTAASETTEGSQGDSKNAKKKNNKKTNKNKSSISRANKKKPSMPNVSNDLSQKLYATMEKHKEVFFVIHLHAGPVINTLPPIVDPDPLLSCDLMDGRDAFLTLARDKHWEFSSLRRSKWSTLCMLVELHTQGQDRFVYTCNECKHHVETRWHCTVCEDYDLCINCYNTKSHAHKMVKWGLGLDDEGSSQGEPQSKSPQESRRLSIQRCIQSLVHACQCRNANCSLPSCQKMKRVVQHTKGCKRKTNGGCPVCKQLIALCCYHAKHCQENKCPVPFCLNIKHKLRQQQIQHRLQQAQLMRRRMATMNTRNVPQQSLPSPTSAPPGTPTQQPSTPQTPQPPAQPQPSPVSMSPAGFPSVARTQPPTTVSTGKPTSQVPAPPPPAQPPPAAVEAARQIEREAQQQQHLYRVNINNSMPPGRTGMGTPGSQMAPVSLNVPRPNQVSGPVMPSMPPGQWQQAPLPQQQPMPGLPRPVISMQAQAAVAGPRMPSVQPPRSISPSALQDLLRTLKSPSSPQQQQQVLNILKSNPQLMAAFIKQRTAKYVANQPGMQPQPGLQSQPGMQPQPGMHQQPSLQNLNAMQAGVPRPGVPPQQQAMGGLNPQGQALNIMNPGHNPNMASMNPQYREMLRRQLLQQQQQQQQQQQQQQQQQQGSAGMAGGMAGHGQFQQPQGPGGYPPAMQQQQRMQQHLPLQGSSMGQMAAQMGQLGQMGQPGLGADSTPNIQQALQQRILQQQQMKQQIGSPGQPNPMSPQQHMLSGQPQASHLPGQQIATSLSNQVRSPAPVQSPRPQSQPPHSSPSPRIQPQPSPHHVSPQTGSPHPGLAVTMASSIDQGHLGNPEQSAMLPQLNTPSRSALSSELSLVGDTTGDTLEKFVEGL

[13] = target: Histone acetyltransferase KAT2B (Homo sapiens) (UniProt Q92831); assay: Inhibition of human partial length PCAF (G715 to D831 residues) expressed in bacterial expression system assessed as residual activity at 1 uM by BROMOscan assay relative to control
Histone acetyltransferase KAT2B (Homo sapiens), sequence (Q92831 whole entry, looked up, the tested form may be a part): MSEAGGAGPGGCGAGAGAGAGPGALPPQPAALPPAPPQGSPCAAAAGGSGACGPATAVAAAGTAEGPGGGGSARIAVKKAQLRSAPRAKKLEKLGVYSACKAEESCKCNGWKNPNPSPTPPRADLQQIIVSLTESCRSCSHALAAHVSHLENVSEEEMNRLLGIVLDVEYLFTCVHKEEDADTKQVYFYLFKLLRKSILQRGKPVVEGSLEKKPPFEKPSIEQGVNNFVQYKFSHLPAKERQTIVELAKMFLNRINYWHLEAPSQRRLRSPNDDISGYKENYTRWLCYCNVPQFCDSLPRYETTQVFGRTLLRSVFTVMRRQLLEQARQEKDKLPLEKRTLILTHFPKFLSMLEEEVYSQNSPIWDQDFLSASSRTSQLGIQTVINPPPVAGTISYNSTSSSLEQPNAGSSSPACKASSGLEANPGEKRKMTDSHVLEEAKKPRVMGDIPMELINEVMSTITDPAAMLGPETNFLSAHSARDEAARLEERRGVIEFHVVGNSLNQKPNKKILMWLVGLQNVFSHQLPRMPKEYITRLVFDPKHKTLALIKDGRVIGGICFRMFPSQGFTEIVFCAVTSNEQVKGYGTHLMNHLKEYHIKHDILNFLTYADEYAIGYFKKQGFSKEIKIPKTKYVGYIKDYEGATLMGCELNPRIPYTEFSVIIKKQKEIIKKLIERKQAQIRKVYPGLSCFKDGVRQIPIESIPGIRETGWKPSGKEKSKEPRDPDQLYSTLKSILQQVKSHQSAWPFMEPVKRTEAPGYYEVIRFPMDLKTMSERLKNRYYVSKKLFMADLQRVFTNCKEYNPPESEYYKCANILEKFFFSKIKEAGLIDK

[14] = target: SWI/SNF-related matrix-associated actin-dependent regulator of chromatin subfamily A member 4 (Homo sapiens) (UniProt P51532); assay: Inhibition of human partial length SMARCA4 (A1448 to S1575 residues) expressed in bacterial expression system assessed as residual activity at 1 uM by BROMOscan assay relative to control
[15] = target: Bromodomain and WD repeat-containing protein 1 (Homo sapiens) (UniProt Q9NSI6); assay: Inhibition of human partial length WDR9 bromodomain 2 (A1310 to E1430 residues) expressed in bacterial expression system assessed as residual activity at 1 uM by BROMOscan assay relative to control

## Cc1noc(C)c1-c1cc(O)cc(C(=O)N2CCNCC2)c1
[1]; read-out: IC50
  IC50: 722 nM
[1]; read-out: pIC50 (converted)
  IC50: 724 nM

## Cc1noc(C)c1-c1cc(O)cc(C(O)C2CC2)c1 (stereo not given)
[1]; read-out: IC50
  IC50: 377 nM
[1]; read-out: pIC50 (converted)
  IC50: 380 nM

## Cc1noc(C)c1-c1cc(O)cc(C(=O)N2CCOCC2)c1
[1]; read-out: IC50
  IC50: 3800 nM
[1]; read-out: pIC50 (converted)
  IC50: 3800 nM

## Cc1noc(C)c1-c1cc(O)cc(CN2CCN(C)CC2)c1
[1]; read-out: IC50
  IC50: 1230 nM
[1]; read-out: pIC50 (converted)
  IC50: 1230 nM

## COc1ccc2c(c1)[C@]13CCCC[C@@H]1[C@H](C2)N(C)CC3 [DEXTROMETHORPHAN]
[2]
  half-life at 3 µM: 54.5 min
[3]
  microsomal CLint at 3 µM: 25.4 µL/min/mg

## Cc1noc(C)c1-c1cc(O)cc(CN2CCOCC2)c1
[1]; read-out: IC50
  IC50: 956 nM
[1]; read-out: pIC50 (converted)
  IC50: 955 nM

## Cc1noc(C)c1-c1cc(O)cc(C(O)c2ccc(Cl)cn2)c1 (stereo not given)
[1]; read-out: IC50
  IC50: 495 nM
[1]; read-out: pIC50 (converted)
  IC50: 490 nM

## Cc1noc(C)c1-c1cc(O)cc(Cc2ccccc2)c1
[1]; read-out: IC50
  IC50: 1100 nM
[1]; read-out: pIC50 (converted)
  IC50: 1100 nM

## Cc1noc(C)c1-c1cc(O)cc(C(O)c2cccnc2)c1 (stereo not given)
[1]; read-out: IC50
  IC50: 166 nM
[1]; read-out: pIC50 (converted)
  IC50: 166 nM
[2]
  half-life at 3 µM: 388 min
[3]
  microsomal CLint at 3 µM: 3.57 µL/min/mg
A498
  GI50: 4880 nM
HT-29
  GI50: 4400 nM
MCF7
  GI50: 1400 nM
[4]
  Kd: 247 nM
[5]
  Activity: 98%
[6]
  Activity: 1.8%
[7]
  Activity: 1.5%
[8]
  Activity: 4.6%
[9]
  Activity: 1.1%
[10]
  Activity: 100%
[11]
  Activity: 11%
Peregrin (Homo sapiens)
  Activity: 100%
[12]
  Activity: 29%
[13]
  Activity: 100%
[14]
  Activity: 100%
[15]
  Activity: 100%

## Cc1noc(C)c1-c1cc(O)cc(CN2CCCCC2)c1
[1]; read-out: IC50
  IC50: 4280 nM
[1]; read-out: pIC50 (converted)
  IC50: 4270 nM

## COc1ccccc1C(O)c1cc(O)cc(-c2c(C)noc2C)c1 (stereo not given)
[1]; read-out: IC50
  IC50: 270 nM
[1]; read-out: pIC50 (converted)
  IC50: 269 nM

## Cc1noc(C)c1-c1cc(O)cc(C(O)c2cccc(F)c2)c1 (stereo not given)
[1]; read-out: IC50
  IC50: 793 nM
[1]; read-out: pIC50 (converted)
  IC50: 794 nM

## Cc1noc(C)c1-c1cc(O)cc(CN2CCC(F)(F)CC2)c1
[1]; read-out: IC50
  IC50: 235 nM
[1]; read-out: pIC50 (converted)
  IC50: 234 nM
[2]
  half-life at 3 µM: 27 min
[3]
  microsomal CLint at 3 µM: 51.4 µL/min/mg

## Cc1noc(C)c1-c1cc(O)cc(CN2CCCC2)c1
[1]; read-out: IC50
  IC50: 3270 nM
[1]; read-out: pIC50 (converted)
  IC50: 3240 nM

## Cc1noc(C)c1-c1cc(O)cc(C(O)c2ccccn2)c1 (stereo not given)
[1]; read-out: IC50
  IC50: 4680 nM
[1]; read-out: pIC50 (converted)
  IC50: 4680 nM

## Cc1noc(C)c1-c1cc(O)cc(C(O)c2ccncc2)c1 (stereo not given)
[1]; read-out: IC50
  IC50: 303 nM
[1]; read-out: pIC50 (converted)
  IC50: 302 nM

## COc1ccc(C(O)c2cc(O)cc(-c3c(C)noc3C)c2)cc1 (stereo not given)
[1]; read-out: IC50
  IC50: 585 nM
[1]; read-out: pIC50 (converted)
  IC50: 589 nM

## Cc1noc(C)c1-c1cc(O)cc(C(O)c2ccc(F)cc2)c1 (stereo not given)
[1]; read-out: IC50
  IC50: 842 nM
[1]; read-out: pIC50 (converted)
  IC50: 851 nM

## Cc1noc(C)c1-c1cc(O)cc(C(O)c2ccccc2F)c1 (stereo not given)
[1]; read-out: IC50
  IC50: 1420 nM
[1]; read-out: pIC50 (converted)
  IC50: 1410 nM

## Cc1ccc(C(O)c2cc(O)cc(-c3c(C)noc3C)c2)cc1 (stereo not given)
[1]; read-out: IC50
  IC50: 296 nM
[1]; read-out: pIC50 (converted)
  IC50: 295 nM

## Cc1noc(C)c1-c1cc(O)cc(C(O)c2ccc(Cl)cc2)c1 (stereo not given)
[1]; read-out: IC50
  IC50: 631 nM
[1]; read-out: pIC50 (converted)
  IC50: 631 nM

## Cc1noc(C)c1-c1cc(O)cc(C(O)C2CCCCC2)c1 (stereo not given)
[1]; read-out: IC50
  IC50: 166 nM
[1]; read-out: pIC50 (converted)
  IC50: 166 nM

## COc1cccc(C(O)c2cc(O)cc(-c3c(C)noc3C)c2)c1 (stereo not given)
[1]; read-out: IC50
  IC50: 478 nM
[1]; read-out: pIC50 (converted)
  IC50: 479 nM

## Cc1noc(C)c1-c1cc(O)cc(CNCc2ccccc2)c1
[1]; read-out: IC50
  IC50: 2250 nM
[1]; read-out: pIC50 (converted)
  IC50: 2240 nM

## Cc1noc(C)c1-c1cc(O)cc(C(O)c2ccc(Cl)c(Cl)c2)c1 (stereo not given)
[1]; read-out: IC50
  IC50: 945 nM
[1]; read-out: pIC50 (converted)
  IC50: 955 nM

From ChEMBL document CHEMBL4118192, “BET bromodomain ligands: Probing the WPF shelf to improve BRD4 bromodomain affinity and metabolic stability” (Bioorg Med Chem, 2018)
